According to ChEMBL document CHEMBL5257040, “Discovery of VU2957 (Valiglurax): An mGlu4 Positive Allosteric Modulator Evaluated as a Preclinical Candidate for the Treatment of Parkinson's Disease” (ACS Med Chem Lett, 2019):
Active and inactive are the calls of the source. The calls are words filed in the database; no cut-off is given here.

Assays:
[1] = target: Metabotropic glutamate receptor 2 (Rattus norvegicus, UniProt P31421); test: Positive allosteric modulator activity at rat mGlu2 in human HEK cells co-expressing […] assessed as increase in by thallium flux preincubated for 2.5 mins followed by gluatamate addition by thallium flux assay; format: cell-based
[2] = Protein binding in rat plasma assessed as fraction unbound incubated for 4 hrs by equilibrium dialysis based LC/MS/MS analysis; format: ADME, cell-free
[3] = Drug uptake in cerebrospinal fluid of haloperidol-induced catalepsy Sprague-Dawley rat model at 0.3 to 30 mg/kg,po; format: ADME, organism-based; conditions: in vivo, dose 0.3-30 mg/kg, read-out: Ct
How it was run: (§1)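 Rats were given haloperidol 1.5 mg/kg i.p. to induce catalepsy and dosed orally at 0.3–30 mg/kg, N = 8–10 per group. Total plasma and CSF concentrations were measured alongside the catalepsy read-out. Satellite rats were used for PK in the time-course study.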

[4] = Solubility of compound in FaSSIF; format: ADME
Rattus norvegicus [5] = test: Reversal of haloperidol-induced catalepsy Sprague-Dawley rat model at 0.3 to 30 mg/kg,po and measured upto 6 hrs; format: functional, organism-based; conditions: dose 0.3-30 mg/kg
How it was run: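 Time course in the haloperidol (1.5 mg/kg i.p.) catalepsy model in rats after a single 30 mg/kg oral dose, followed for up to 6 h. Satellite rats dosed in parallel gave plasma and CSF exposures.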

[6] = target: Metabotropic glutamate receptor 4 (Rattus norvegicus) (UniProt P31423); test: Positive allosteric modulator activity at rat mGlu4 in human HEK cells co-expressing […] assessed as maximum increase in by thallium flux preincubated for 2.5 mins followed by gluatamate addition and measured for 2 mins by thallium flux assay; format: cell-based; conditions: filed as positive allosteric modulator, time 4.5 min
[7] = target: Metabotropic glutamate receptor 3 (Rattus norvegicus, UniProt P31422); test: Positive allosteric modulator activity at rat mGlu3 in human HEK cells co-expressing […] assessed as increase in by thallium flux preincubated for 2.5 mins followed by gluatamate addition by thallium flux assay; format: cell-based
[8] = Cmax in Sprague-Dawley rat at 3 mg/kg, po administered as spray-dried dispersion formulation and measured after 24 hrs by LC-MS/MS analysis; format: ADME, organism-based; design: time 24 hrs, dose 3 mg/kg, route po; conditions: in vivo
How it was run: (§2)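 Rats were dosed orally at 3, 10 and 30 mg/kg with a spray-dried dispersion of the free base and HPMCP-HP55 polymer (25%/75%), in 30% Dexolve. Total plasma Cmax and AUC were measured, N = 3.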

[9] = Elimination half life in Cynomolgus monkey at 0.2 mg/kg, iv and measured upto 24 hrs by LC-MS/MS analysis; format: ADME, organism-based, Macaca fascicularis; conditions: in vivo, read-out: beta t1/2 (converted)
How it was run: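 Single intravenous doses: mouse 1 mg/kg, SD rat 0.2 mg/kg, beagle dog 0.5 mg/kg, cynomolgus monkey 0.2 mg/kg. Plasma clearance, Vss and elimination half-life came from the plasma profiles. Values are means of two to three animals.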

[10] = Cmax in Sprague-Dawley rat at 10 mg/kg, po administered as spray-dried dispersion formulation and measured after 24 hrs by LC-MS/MS analysis; format: ADME, organism-based; design: dose 10 mg/kg, time 24 hrs, route po; conditions: in vivo; how it was run: as §2
[11] = target: Metabotropic glutamate receptor 4 (Homo sapiens) (UniProt Q14833); test: Positive allosteric modulator activity at human mGlu4 in Chinese hamster CHO cells co-expressing Gqi5 assessed as maximum increase in calcium flux preincubated for 2.5 mins followed by gluatamate addition and measured for 2 mins by Fluo-4 AM dye based calcium mobilization assay; format: cell-based; conditions: filed as positive allosteric modulator, time 4.5 min
P-gp (ABCB1) = P-gp (ABCB1) (Homo sapiens, UniProt P08183); test: Substrate activity at human P-gp assessed as apparent permeability; format: ADME; conditions: not told
[12] = Volume of distribution at steady state in CD-1 mouse plasma at 1 mg/kg, iv and measured upto 24 hrs by LC-MS/MS analysis; format: ADME, organism-based; conditions: read-out: Vdss
How it was run: (§3)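 Single-dose iv and oral PK in separate arms: mouse 1 mg/kg iv / 3 mg/kg po, SD rat 0.2/3, beagle 0.5/3, cynomolgus 0.2/3 mg/kg. Plasma parameters (Vss, Tmax, F) are means of two to three animals per species.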

[13] = Drug uptake in plasma of haloperidol-induced catalepsy Sprague-Dawley rat model at 0.3 to 30 mg/kg,po; format: ADME, organism-based; conditions: in vivo, dose 0.3-30 mg/kg; how it was run: as §1
[14] = AUC (0 to infinity) in Beagle dog at 3 mg/kg, po and measured upto 24 hrs by LC-MS/MS analysis; format: ADME, organism-based, Canis lupus familiaris; design: time < 24 hrs, dose 3 mg/kg, route po; conditions: in vivo
How it was run: (§4)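 Single oral 3 mg/kg dose in mouse, SD rat, beagle dog and cynomolgus monkey. Total plasma exposure after the oral dose gave Cmax, Tmax, AUC0-inf and F. Values are means of two to three animals.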

[15] = AUC (0 to infinity) in CD-1 mouse plasma at 3 mg/kg, po and measured upto 24 hrs by LC-MS/MS analysis; format: ADME, organism-based; design: dose 3 mg/kg, time < 24 hrs, route po; how it was run: as §4
KCNQ1/MINK = KCNQ1/MINK (Homo sapiens, UniProt P51787+Q8N4C8); test: Inhibition of KCNQ1/MINK (unknown origin) at 10 uM; format: toxicity
How it was run: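 Cardiac ion channel electrophysiology (functional EP) panel, with percent inhibition measured at 10 μM.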

Rattus norvegicus [16] = test: Reversal of haloperidol-induced catalepsy Sprague-Dawley rat model assessed as minimum effective dose administered orally; format: functional; conditions: route po, read-out: MED
How it was run: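 Sprague-Dawley rats received haloperidol 1.5 mg/kg i.p. to induce catalepsy, with the compound dosed orally at 0.3–30 mg/kg. Groups were 8–10 rats and compared with vehicle + haloperidol (p < 0.05). MED = lowest oral dose giving significant reversal.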

[17] = Protein binding in human plasma assessed as fraction unbound incubated for 4 hrs by equilibrium dialysis based LC/MS/MS analysis; format: ADME, cell-free
[18] = Oral bioavailability in Sprague-Dawley rat at 3 mg/kg and measured upto 24 hrs by LC-MS/MS analysis; format: ADME, organism-based; conditions: in vivo; how it was run: as §3
Cytochrome P450 2C9 = Cytochrome P450 2C9 (Homo sapiens, UniProt P11712); test: Inhibition of CYP2C9 in human liver microsomes using […] as substrate preincubated for 15 mins followed by NADPH addition and measured after 8 mins by LC/MS/MS analysis; format: ADME, Microsome
[19] = Volume of distribution at steady state in Beagle dog at 0.5 mg/kg, iv and measured upto 24 hrs by LC-MS/MS analysis; format: ADME, organism-based, Canis lupus familiaris; conditions: in vivo, read-out: Vdss; how it was run: as §3
[20] = Oral bioavailability in Cynomolgus monkey at 3 mg/kg administered as spray-dried dispersion formulation and measured upto 24 hrs by LC-MS/MS analysis; format: ADME, organism-based, Macaca fascicularis; conditions: in vivo
How it was run: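 Cynomolgus oral dosing used a spray-dried dispersion of the compound with HPMCP-HP55 polymer at a 25%/75% drug-to-polymer ratio. Oral bioavailability (%F) was determined from plasma exposure.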

[21] = target: Amine oxidase [flavin-containing] A (Homo sapiens, UniProt P21397); test: Binding affinity to MAO-A (unknown origin)
[22] = Brain to plasma permeability coefficient, Kp in cynomolgus monkey at 0.2 mg/kg, iv and measured upto 1 hrs by LC-MS/MS analysis; format: ADME, organism-based, Macaca fascicularis
How it was run: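 Total brain to total plasma partition coefficient (Kp) measured in mouse, SD rat and cynomolgus monkey. The unbound ratio (Kp,uu) was corrected with brain homogenate binding. Values are means of two to three animals.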

[23] = AUC in Sprague-Dawley rat at 10 mg/kg, po administered as spray-dried dispersion formulation and measured after 24 hrs by LC-MS/MS analysis; format: ADME, organism-based; design: dose 10 mg/kg, time 24 hrs, route po; conditions: in vivo; how it was run: as §2
[24] = Genotoxicity in Salmonella typhimurium […] in presence of S9 fraction by Ames test; format: toxicity, subcellular; conditions: salmonella enterica subsp. enterica serovar typhimurium
How it was run: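 Ames bacterial reverse mutation test in strains TA98 and […], run with and without S9 metabolic activation.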

Sequence of Cytochrome P450 2C9 (P11712 whole entry): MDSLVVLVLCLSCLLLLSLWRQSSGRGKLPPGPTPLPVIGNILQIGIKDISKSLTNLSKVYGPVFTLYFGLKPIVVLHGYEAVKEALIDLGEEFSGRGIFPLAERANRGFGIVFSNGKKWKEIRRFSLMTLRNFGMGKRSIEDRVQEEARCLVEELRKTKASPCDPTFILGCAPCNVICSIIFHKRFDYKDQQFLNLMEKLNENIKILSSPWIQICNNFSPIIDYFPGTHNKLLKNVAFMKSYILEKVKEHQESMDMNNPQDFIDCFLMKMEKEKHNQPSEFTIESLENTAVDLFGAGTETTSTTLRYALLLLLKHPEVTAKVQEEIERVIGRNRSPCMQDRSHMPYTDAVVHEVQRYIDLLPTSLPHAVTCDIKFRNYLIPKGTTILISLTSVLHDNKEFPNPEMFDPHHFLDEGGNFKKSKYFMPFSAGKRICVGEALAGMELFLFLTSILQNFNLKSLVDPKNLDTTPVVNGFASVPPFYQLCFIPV
Sequence of Metabotropic glutamate receptor 3 (P31422 whole entry): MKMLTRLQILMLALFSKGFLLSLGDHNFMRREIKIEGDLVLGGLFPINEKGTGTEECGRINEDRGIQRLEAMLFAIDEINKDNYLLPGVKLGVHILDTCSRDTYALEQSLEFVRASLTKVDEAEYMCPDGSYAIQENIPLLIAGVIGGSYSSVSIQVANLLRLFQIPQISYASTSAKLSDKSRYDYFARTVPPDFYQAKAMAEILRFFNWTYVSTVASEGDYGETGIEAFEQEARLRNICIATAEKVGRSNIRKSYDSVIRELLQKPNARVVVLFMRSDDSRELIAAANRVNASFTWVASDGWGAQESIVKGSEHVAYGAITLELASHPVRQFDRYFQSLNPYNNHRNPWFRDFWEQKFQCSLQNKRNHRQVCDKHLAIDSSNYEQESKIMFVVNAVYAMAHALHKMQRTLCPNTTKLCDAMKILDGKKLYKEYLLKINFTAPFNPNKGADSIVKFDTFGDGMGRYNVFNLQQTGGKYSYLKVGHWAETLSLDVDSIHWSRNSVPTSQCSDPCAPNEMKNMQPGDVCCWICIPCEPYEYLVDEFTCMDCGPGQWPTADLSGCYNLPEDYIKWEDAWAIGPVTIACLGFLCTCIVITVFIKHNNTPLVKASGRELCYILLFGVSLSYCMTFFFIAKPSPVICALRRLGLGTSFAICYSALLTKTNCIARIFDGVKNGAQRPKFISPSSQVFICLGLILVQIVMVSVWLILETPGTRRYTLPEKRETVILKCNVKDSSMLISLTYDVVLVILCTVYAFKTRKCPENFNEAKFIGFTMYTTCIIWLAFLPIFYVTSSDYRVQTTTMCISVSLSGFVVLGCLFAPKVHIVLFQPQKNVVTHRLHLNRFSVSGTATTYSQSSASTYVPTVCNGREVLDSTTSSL
Sequence of Metabotropic glutamate receptor 4 (Homo sapiens) (Q14833 whole entry): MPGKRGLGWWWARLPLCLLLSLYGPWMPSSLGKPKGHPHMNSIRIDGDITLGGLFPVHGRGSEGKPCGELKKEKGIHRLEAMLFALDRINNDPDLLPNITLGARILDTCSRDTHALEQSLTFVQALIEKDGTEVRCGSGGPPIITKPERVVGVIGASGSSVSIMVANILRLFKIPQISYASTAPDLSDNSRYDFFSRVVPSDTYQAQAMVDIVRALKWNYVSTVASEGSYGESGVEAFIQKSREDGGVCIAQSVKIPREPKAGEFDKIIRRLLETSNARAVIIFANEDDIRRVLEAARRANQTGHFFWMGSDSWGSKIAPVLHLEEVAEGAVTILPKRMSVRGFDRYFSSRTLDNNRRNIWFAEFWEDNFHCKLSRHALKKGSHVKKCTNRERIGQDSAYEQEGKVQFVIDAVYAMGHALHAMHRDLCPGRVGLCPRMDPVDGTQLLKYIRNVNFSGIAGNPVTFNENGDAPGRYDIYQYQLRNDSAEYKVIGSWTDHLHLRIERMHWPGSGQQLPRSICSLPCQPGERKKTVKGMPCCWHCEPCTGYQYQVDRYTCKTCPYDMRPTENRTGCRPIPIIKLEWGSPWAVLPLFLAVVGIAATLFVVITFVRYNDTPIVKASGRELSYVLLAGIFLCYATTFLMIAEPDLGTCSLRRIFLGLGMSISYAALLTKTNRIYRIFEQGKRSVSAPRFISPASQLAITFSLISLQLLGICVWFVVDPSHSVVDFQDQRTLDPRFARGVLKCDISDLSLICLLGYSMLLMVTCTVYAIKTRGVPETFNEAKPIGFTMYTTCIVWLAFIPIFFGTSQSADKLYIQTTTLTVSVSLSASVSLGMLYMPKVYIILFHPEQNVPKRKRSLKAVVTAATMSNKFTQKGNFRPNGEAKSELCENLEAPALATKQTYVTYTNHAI
Sequence of Amine oxidase [flavin-containing] A (P21397 whole entry): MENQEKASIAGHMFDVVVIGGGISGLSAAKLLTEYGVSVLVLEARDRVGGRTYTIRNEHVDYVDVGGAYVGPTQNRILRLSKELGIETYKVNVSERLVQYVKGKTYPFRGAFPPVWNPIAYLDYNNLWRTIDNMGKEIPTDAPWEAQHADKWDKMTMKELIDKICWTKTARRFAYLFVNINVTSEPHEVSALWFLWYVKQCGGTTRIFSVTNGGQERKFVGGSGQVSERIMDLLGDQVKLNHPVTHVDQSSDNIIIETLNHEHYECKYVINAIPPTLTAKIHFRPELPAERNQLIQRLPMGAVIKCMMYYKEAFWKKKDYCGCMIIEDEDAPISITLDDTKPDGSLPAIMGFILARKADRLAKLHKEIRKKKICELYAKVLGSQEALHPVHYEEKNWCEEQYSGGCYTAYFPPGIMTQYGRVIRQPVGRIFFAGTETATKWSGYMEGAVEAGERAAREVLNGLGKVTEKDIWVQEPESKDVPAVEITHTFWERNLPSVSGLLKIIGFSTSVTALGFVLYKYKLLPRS
Sequence of KCNQ1/MINK (P51787 whole entry): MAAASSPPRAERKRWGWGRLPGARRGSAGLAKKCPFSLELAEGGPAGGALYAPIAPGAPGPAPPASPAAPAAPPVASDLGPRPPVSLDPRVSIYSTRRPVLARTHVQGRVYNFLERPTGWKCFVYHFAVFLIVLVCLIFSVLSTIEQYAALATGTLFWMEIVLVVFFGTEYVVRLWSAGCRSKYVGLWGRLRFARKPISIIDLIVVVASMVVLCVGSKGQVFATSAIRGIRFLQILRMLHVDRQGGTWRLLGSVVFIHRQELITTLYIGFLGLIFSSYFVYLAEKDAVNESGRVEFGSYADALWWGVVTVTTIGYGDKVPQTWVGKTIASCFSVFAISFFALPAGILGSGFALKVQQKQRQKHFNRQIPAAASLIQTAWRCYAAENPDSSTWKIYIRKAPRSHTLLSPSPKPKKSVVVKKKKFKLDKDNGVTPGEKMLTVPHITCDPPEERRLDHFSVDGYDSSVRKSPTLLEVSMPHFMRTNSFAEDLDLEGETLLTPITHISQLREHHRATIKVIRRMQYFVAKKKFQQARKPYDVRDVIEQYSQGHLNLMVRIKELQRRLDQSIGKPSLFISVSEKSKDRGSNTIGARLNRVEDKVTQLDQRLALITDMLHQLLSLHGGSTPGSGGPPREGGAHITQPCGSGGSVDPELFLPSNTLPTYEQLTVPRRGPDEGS
Sequence of KCNQ1/MINK (Q8N4C8 whole entry): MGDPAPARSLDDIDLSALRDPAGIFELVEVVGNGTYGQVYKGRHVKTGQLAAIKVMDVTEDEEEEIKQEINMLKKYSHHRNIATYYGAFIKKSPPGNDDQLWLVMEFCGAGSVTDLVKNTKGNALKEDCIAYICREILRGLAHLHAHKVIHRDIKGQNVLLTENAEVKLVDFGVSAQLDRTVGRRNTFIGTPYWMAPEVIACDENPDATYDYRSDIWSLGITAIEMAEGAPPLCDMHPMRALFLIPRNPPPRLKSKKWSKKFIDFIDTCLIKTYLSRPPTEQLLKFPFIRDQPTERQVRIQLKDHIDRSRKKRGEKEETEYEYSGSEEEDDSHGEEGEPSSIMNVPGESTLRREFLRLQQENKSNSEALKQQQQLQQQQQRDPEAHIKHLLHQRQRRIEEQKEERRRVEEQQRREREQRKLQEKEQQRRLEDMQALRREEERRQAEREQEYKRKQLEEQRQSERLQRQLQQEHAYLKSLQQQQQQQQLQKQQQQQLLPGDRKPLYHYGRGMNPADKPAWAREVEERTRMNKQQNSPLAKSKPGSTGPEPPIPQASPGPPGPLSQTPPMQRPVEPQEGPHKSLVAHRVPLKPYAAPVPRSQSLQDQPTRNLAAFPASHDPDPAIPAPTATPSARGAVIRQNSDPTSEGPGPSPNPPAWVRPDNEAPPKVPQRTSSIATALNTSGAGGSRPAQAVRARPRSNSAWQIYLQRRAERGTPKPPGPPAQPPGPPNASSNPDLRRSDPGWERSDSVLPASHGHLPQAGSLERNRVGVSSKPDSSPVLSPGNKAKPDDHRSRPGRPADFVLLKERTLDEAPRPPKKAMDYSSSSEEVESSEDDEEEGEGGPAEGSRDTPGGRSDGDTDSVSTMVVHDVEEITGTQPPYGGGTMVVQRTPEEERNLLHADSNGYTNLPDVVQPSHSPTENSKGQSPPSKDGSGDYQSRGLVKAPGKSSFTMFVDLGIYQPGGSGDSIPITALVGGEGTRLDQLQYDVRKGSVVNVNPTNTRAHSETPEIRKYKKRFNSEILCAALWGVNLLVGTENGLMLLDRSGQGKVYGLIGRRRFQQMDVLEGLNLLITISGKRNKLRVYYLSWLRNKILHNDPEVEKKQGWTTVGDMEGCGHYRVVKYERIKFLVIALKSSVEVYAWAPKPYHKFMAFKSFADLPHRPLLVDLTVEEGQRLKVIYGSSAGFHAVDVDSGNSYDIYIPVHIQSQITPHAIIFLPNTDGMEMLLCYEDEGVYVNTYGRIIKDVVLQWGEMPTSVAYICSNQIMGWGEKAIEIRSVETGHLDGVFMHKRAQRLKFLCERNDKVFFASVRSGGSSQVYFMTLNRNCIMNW

For `FC(F)(F)c1nccc2cc(Nc3n[nH]c4ncccc34)ccc12`, the EC50 [1] was over 10 µM, the fraction unbound at 4 h [2] was 0.01 and the concentration [3] was 148 nM. The solubility [4] was under 5 µg/mL, the Activity (Rattus norvegicus [5]) was “Active” and the Emax [6] was 132%. It also gave an EC50 [7] of over 10 µM, a Cmax [8] of 630 nM and a half-life [9] of 3.98 h. For the same molecule, the Cmax [10] was 2050 nM, the Emax [11] was 92.6% and the Papp (P-gp (ABCB1)) was 8 ×10⁻⁶ cm/s. The Vd [12] was 9.93 L/kg, the concentration [13] was 322 nM and the AUC(0-inf) [14] was 1.82 µM·h. For the same molecule, the AUC(0-inf) [15] was 1.55 µM·h, the inhibition at 10 µM (KCNQ1/MINK) was under 50% and the minimal effective dose (Rattus norvegicus [16]) was 1 mg/kg. The fraction unbound at 4 h [17] was 0.016, the bioavailability [18] was 100% and the IC50 (Cytochrome P450 2C9) was over 30 µM. It also gave a Vd [19] of 4.3 L/kg, a bioavailability [20] of 58% and an EC50 [21] of over 30 µM. The Kp at 1 h [22] was 1.24, the AUC at 24 h [23] was 23.7 µM·h and the Activity [24] was “Non-Toxic”.
